Where “and” joins values, the source holds several entries; their conditions need not be identical. Identical values can stand only once. Like-named read-outs stand apart in the source and are kept apart here.
Assays:
[1] = test system: VGLUT; assay: Vesicular glutamate uptake into synaptic vesicles; format: biochemical, rat
[2] = biological target: VGLUT; assay: Kinetics of vesicular glutamate uptake with Brilliant Yellow; format: biochemical, rat; details: competitive with glutamate; 0, 40, 60 and 80 nM Brilliant Yellow; n=3
[3] = biological target: T1, vesicular GABA transporter (Bos taurus, UniProt G3N354); assay: Vesicular GABA uptake into synaptic vesicles; format: biochemical, bovine; details: concentrations up to 50 μM
T1 sequence (G3N354 1-526): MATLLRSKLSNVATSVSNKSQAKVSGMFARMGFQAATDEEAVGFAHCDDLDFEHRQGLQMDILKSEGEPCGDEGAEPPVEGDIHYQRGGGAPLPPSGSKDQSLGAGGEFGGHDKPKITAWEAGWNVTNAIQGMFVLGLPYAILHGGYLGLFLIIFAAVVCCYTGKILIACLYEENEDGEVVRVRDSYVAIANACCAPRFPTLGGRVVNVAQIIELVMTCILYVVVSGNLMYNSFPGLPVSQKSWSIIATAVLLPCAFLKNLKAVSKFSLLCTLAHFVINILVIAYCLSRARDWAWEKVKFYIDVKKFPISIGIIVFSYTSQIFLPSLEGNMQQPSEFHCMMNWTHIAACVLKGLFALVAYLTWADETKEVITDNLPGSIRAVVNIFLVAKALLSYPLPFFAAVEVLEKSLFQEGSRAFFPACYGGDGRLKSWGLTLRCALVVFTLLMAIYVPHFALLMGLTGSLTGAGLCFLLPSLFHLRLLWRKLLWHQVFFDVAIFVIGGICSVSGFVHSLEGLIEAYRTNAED
Summary of the method: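 Crude calf cerebral cortex synaptic vesicles in 20 mM K-Hepes pH 7.4, 4 mM MgSO4, 4 mM KCl, 0.25 M sucrose. Pre-incubated 10 min at 30 °C with varied test compound concentrations. Then 2 mM ATP plus 50 μM [3H]GABA for 10 min. Filtered and washed with 0.15 M KCl.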

[4] = test system: plasma membrane glutamate transporter; assay: Na+-dependent synaptosomal glutamate uptake; format: biochemical, rat; details: for Glutamate uptake / %Control: 50 μM test agent; for Glutamate uptake: Na+-dependent [3H]glutamate uptake into synaptosomes; for %Control: synaptosomal glutamate uptake
Summary of the method: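 Rat cerebrum synaptosomes (100 μg protein) were incubated 10 min at 37 °C in Krebs solution with 1 μM [3H]glutamate (5 Ci/mmol), ± 50 μM test agent. Na+-dependent uptake was NaCl minus choline chloride values, in dpm and % of control.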

[5] = test system: VGLUT; details: ref [25], cited from earlier work
[6] = Table 1, rat brain synaptic vesicles, 50 μM [3H]glutamate ± ATP, 10-min incubation
[7] = Table 3, Brilliant Yellow analogs, vesicular glutamate uptake

Row | Compound | IC50 [1, 6] [nM] | IC50 [1, 7] [nM] | other results
1 | Sulforhodamine | > 50000 | – | Inhibitory activity on vesicular glutamate uptake [1]: rather inactive
2 | CCOc1ccc(N=Nc2ccc(/C=C/c3ccc(N=Nc4ccc(OCC)cc4)cc3S(=O)(=O)O)c(S(=O)(=O)O)c2)cc1 [Chrysophenine] | – | 266 ± 70 | –
3 | O=C(Nc1ccc(C=Cc2ccc(NC(=O)c3ccccc3)cc2S(=O)(=O)O)c(S(=O)(=O)O)c1)c1ccccc1 [4,4’-dibenzamidostilbene-2,2’-disulfonate] | – | 2000 | –
4 | O=S(=O)([O-])c1cc(N=Nc2ccc(O)cc2)ccc1/C=C/c1ccc(N=Nc2ccc(O)cc2)cc1S(=O)(=O)[O-].[Na+].[Na+] [Brilliant Yellow] | 44 ± 7 | 44 ± 6 | Inhibition of vesicular glutamate uptake ([1]; at 0.3 μM): 80%; Ki [2]: 12 nM and 12.5 nM; Effect on vesicular GABA uptake [3]: affected neither; Glutamate uptake [4]: 279,032 dpm; %Control [4]: 112%; Effect on synaptosomal glutamate uptake ([4]; concentrations up to 50 μM): affected neither
5 | O=S(=O)(O)c1cc(S(=O)(=O)O)c2c(N=Nc3ccc(N=Nc4ccccc4)cc3)c(O)ccc2c1 [Brilliant Crocein MOO] | 7700 | – | –
6 | O=[N+]([O-])c1ccc(C=Cc2ccc([N+](=O)[O-])cc2S(=O)(=O)O)c(S(=O)(=O)O)c1 [4,4’-Dinitrostilbene-2,2’-disulfonate, 4,4’-dinitrostilbene-2,2’-disulfonate] | – | 1690 ± 110 | –
7 | CC(=O)Nc1ccc(C=Cc2ccc(NC(C)=O)cc2S(=O)(=O)O)c(S(=O)(=O)O)c1 [4,4-Diacetamidostilbene-2,2’-disulfonate, 4,4’-diacetamidostilbene-2,2’-disulfonate] | – | > 50000 | –
8 | Cc1cc(-c2ccc(/N=N/c3c(S(=O)(=O)O)cc4cc(S(=O)(=O)O)cc(N)c4c3O)c(C)c2)ccc1/N=N/c1c(S(=O)(=O)O)cc2cc(S(=O)(=O)O)cc(N)c2c1O [Trypan Blue] | – | – | IC50 [5, 26]: 49 nM; Ki [5]: ~50 nM
9 | COc1cc(N=Nc2c(C)cc(C)cc2S(=O)(=O)[O-])c(C)cc1N=Nc1c(S(=O)(=O)[O-])cc2cc(Nc3ccccc3)ccc2c1O.[Na+].[Na+] [Direct Violet 51] | 148 ± 31 | – | Glutamate uptake [4]: 258,020 dpm; %Control [4]: 104%
10 | O=S(=O)(O)c1cc(NS(=O)(=O)c2ccccc2)ccc1C=Cc1ccc(NS(=O)(=O)c2ccccc2)cc1S(=O)(=O)O [4,4’-diphenylsulfonamidostilbene-2,2’-disulfonate] | – | > 50000 | –
11 | O=S(=O)(O)c1ccc2c(N=Nc3cccc4ccccc34)c(O)c(S(=O)(=O)O)cc2c1 [Bordeau R] | 6500 | – | –
12 | O=C([O-])C1=NN(c2ccc(S(=O)(=O)[O-])cc2)C(=O)C1N=Nc1ccc(S(=O)(=O)[O-])cc1.[Na+].[Na+].[Na+] (centres unmarked) [Tartrazine] | > 50000 | – | Inhibitory activity on vesicular glutamate uptake [1]: rather inactive
13 | Nc1ccc(C=Cc2ccc(N)cc2S(=O)(=O)O)c(S(=O)(=O)O)c1 [4,4-Diaminostilbene-2,2’-disulfonate, 4,4’-diaminostilbene-2,2’-disulfonate] | – | > 50000 | –
14 | Nitrazine Yellow | 4400 | – | –

Reference: article PMC4025951 (Neurochemical research, 2013)
